Laboratory results reported in ChEMBL document CHEMBL2046401, “Detailed structure-activity relationship of indolecarboxamides as H4 receptor ligands” (Eur J Med Chem, 2012).
Converted amounts (≈) assume the structure as drawn.

What was measured:
[1] = target: Histamine H4 receptor (Homo sapiens, UniProt Q9H3N8); assay: Displacement of [3H]histamine from human histamine H4 receptor expressed in HEK cells; assay type: cell-based, HEK293
[2] = Solubility of the compound at pH 6.8; assay type: physicochemical; details: buffer
How it was run: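 Solubility determined by the DMSO solution precipitation method.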

[3] = Half life in mouse liver microsomes; assay type: ADME, Microsome
[4] = Half life in human liver microsomes; assay type: ADME, Microsome

Ki [1] | SMILES | further results
2510 nM | CN1CCN(C(=O)c2cc3ccccc3s2)CC1 | 
15.8 nM | CN1CCN(C(=O)c2cc3cccc(N)c3[nH]2)CC1 | 
79.4 nM | Cc1cccc2cc(C(=O)N3CC(N4CCCC4)C3)[nH]c12 | 
1000 nM | COc1ccc2[nH]c(C(=O)N3CCN(C)CC3)cc2c1 | 
5010 nM | CN1CCCN(C(=O)c2cc3cccc(C(F)(F)F)c3[nH]2)CC1 | 
6.31 nM | CN1CCN(C(=O)c2cc3c(F)c(Cl)ccc3[nH]2)CC1 | 
31.6 nM | CN1CCCN(C(=O)c2cc3c(F)c(Cl)ccc3[nH]2)CC1 | 
158 nM | CN1CCN(C(=O)c2cc3ccc(Cl)cc3[nH]2)CC1 | 
31.6 nM | CN1CCN(C(=O)c2cc3c(Cl)cccc3[nH]2)CC1 | 
100 nM | CNC1CN(C(=O)c2cc3cc(Cl)cc(F)c3[nH]2)C1 | 
12.6 nM | O=C(c1cc2cc(Cl)ccc2[nH]1)N1CCNCC1 | 
501 nM | CN[C@@H]1CCN(C(=O)c2cc3cccc(F)c3[nH]2)C1 | 
15.8 nM | CN1CCN(C(=O)c2cc3cc(F)ccc3[nH]2)CC1 | 
631 nM | CN[C@@H]1CCN(C(=O)c2cc3cccc(C)c3[nH]2)C1 | 
20 nM | CN1CCN(C(=O)c2cc3cccc(Cl)c3[nH]2)CC1 | 
15800 nM | COc1cccc2cc(C(=O)N3CCCN(C)CC3)[nH]c12 | 
15.8 nM | O=C(c1cc2cc(Cl)cc(F)c2[nH]1)N1CC(N2CCCC2)C1 | 
794 nM | CN1CCN(C(=O)c2cc3cccc([N+](=O)[O-])c3[nH]2)CC1 | 
200 nM | CNC1CN(C(=O)c2cc3cc(Cl)cc(C)c3[nH]2)C1 | solubility [2]: 51 µg/mL (≈ 184 µM); half-life [3]: 26 min; half-life [4]: > 90 min
79.4 nM | CN1CCN(C(=O)c2cc3ccc(N)cc3[nH]2)CC1 | 
251 nM | CN[C@@H]1CCN(C(=O)c2cc3cc(Cl)cc(C)c3[nH]2)C1 | solubility [2]: 59 µg/mL (≈ 202 µM); half-life [3]: 27 min; half-life [4]: > 90 min
50.1 nM | Cc1ccc2[nH]c(C(=O)N3CCN(C)CC3)cc2c1 | 
251 nM | CN1CCCN(C(=O)c2cc3c(F)cccc3[nH]2)CC1 | 

Ki [1] | SMILES | further results
2000 nM | CN1CCN(C(=O)c2cc3ccc([N+](=O)[O-])cc3[nH]2)CC1 | 
39.8 nM | Cc1ccc(F)c2cc(C(=O)N3CCN(C)CC3)[nH]c12 | 
12.6 nM | Cc1cc(Cl)cc2cc(C(=O)N3CCNCC3)[nH]c12 | solubility [2]: 65 µg/mL (≈ 234 µM); half-life [3]: 16 min; half-life [4]: > 90 min
100 nM | O=C(c1cc2cccc(F)c2[nH]1)N1CCNCC1 | 
6310 nM | CN1CCN(C(=O)c2cc3cnccc3[nH]2)CC1 | 
20 nM | CN1CCN(C(=O)c2cc3cccc(F)c3[nH]2)CC1 | 
251 nM | CN[C@@H]1CCN(C(=O)c2cc3cc(Cl)cc(F)c3[nH]2)C1 | 
6.31 nM | CN1CCN(C(=O)c2cc3cc(Cl)cc(F)c3[nH]2)CC1 | 
39.8 nM | CN1CCCN(C(=O)c2cc3cc(Cl)ccc3[nH]2)CC1 | 
1580 nM | Cc1cccc2cc(C(=O)N3CCCN(C)CC3)[nH]c12 | 
398 nM | CNC1CN(C(=O)c2cc3cccc(F)c3[nH]2)C1 | 
39.8 nM | O=C(c1cc2cccc(F)c2[nH]1)N1CC(N2CCCC2)C1 | 
10 nM | O=C(c1cc2cc(Cl)ccc2[nH]1)N1CC(N2CCCC2)C1 | 
63.1 nM | CN1CCCN(C(=O)c2cc3cc(Cl)cc(F)c3[nH]2)CC1 | 
15800 nM | COc1ccc2cc(C(=O)N3CCN(C)CC3)[nH]c2c1 | 
6.31 nM | CN1CCN(C(=O)c2cc3c(Cl)c(Cl)ccc3[nH]2)CC1 | 
2510 nM | COc1cccc2cc(C(=O)N3CCN(C)CC3)[nH]c12 | 
398 nM | CN1CCCN(C(=O)c2cc3cccc(F)c3[nH]2)CC1 | 
5010 nM | CC(=O)c1cccc2[nH]c(C(=O)N3CCN(C)CC3)cc12 | 
794 nM | CN1CCN(C(=O)c2cc3c([N+](=O)[O-])cccc3[nH]2)CC1 | 
6.31 nM | Cc1cc(Cl)cc2cc(C(=O)N3CCN(C)CC3)[nH]c12 | solubility [2]: 57 µg/mL (≈ 195 µM); half-life [3]: 2 min; half-life [4]: > 45 min
251 nM | CN1CCN(C(=O)c2cc3cc(Cl)ccc3o2)CC1 | 
79.4 nM | CN1CCN(C(=O)c2cc3c(F)ccc(F)c3[nH]2)CC1 | 

Ki [1] | SMILES | further results
20 nM | O=C(c1cc2cc(Cl)cc(F)c2[nH]1)N1CCNCC1 | 
25.1 nM | CN1CCN(C(=O)c2cc3ccc(O)cc3[nH]2)CC1 | 
3980 nM | CN1CCN(C(=O)c2cc3ncccc3[nH]2)CC1 | 
5.01 nM | CN1CCN(C(=O)c2cc3cc(Cl)cc(N)c3[nH]2)CC1 | solubility [2]: 67 µg/mL (≈ 229 µM); half-life [3]: 14 min; half-life [4]: 66 min
316 nM | CN1CCN(C(=O)c2cc3c(N)cccc3[nH]2)CC1 | 
1000 nM | CN1CCN(C(=O)c2cc3cccc(C(F)(F)F)c3[nH]2)CC1 | 
31.6 nM | Cc1cc(Cl)cc2cc(C(=O)N3CC(N4CCCC4)C3)[nH]c12 | solubility [2]: 10 µg/mL (≈ 31.5 µM); half-life [3]: 11 min; half-life [4]: > 90 min
398 nM | CN1CCN(C(=O)c2cc3cc(Cl)cc([N+](=O)[O-])c3[nH]2)CC1 | 
12.6 nM | Cc1cccc2cc(C(=O)N3CCN(C)CC3)[nH]c12 | 
398 nM | CN1CCCN(C(=O)c2cc3ccccc3[nH]2)CC1 | 
79.4 nM | CN1CCN(C(=O)c2cc3cc([N+](=O)[O-])ccc3[nH]2)CC1 | 
1000 nM | COc1cccc2[nH]c(C(=O)N3CCN(C)CC3)cc12 | 
31.6 nM | CN1CCN(C(=O)c2cc3c(F)cccc3[nH]2)CC1 | 
2000 nM | CN1CCN(C(=O)c2cc3ccncc3[nH]2)CC1 | 
39.8 nM | Cc1cccc2cc(C(=O)N3CCNCC3)[nH]c12 | 
63.1 nM | O=C(c1cc2cc(Cl)ccc2[nH]1)N1CCCNCC1 | 
25.1 nM | CN1CCN(C(=O)c2cc3cc(O)ccc3[nH]2)CC1 | 
2000 nM | CN1CCN(C(=O)c2cc3cccnc3[nH]2)CC1 | 
12600 nM | CC(=O)c1ccc2[nH]c(C(=O)N3CCN(C)CC3)cc2c1 | 
158 nM | CN1CCN(C(=O)c2cc3c(O)cccc3[nH]2)CC1 | 
398 nM | CNC1CN(C(=O)c2cc3cccc(C)c3[nH]2)C1 | 
